Bioassay records as filed in PubChem BioAssay.
Only some compounds are listed: those with a hit (about 5.1% of all), similar ones and a draw of the others.
STAT1 act = increases IFN-gamma driven STAT1 reporter signal. NIH 3T3 STAT1-luciferase reporter, luminescence; 100% = IFN-gamma alone, no compound. activation (% of control), % at 5.5 µM. 200,000 compounds, 2.6% hits. AID 932;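 active means activation above the screen-wide mean activation plus 3 SD, cut at about 130% in these data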
STAT3 inh-1 = inhibitors of IL-6 induced STAT3 signaling; U3A cells, IL-6 STAT3-luciferase reporter, luminescence; host cell line lacks STAT1; inhibition, % at 5.5 µM; 190,000 compounds, 0.89% hits; AID 862;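 active means inhibition above the mean inhibition across all screened compounds plus 3 SD, cut at about 44% in these data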
APP 5'UTR act = APP 5'UTR luciferase reporter activation; SH-SY5Y APP 5'UTR luciferase reporter, luminescence; zero percent = DMSO vehicle wells; activation, % at 2 µM; 190,000 compounds, 1% hits;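 active means activation above a set limit, based on mean plus 3 SD of controls, cut at about 140% in these data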
STAT1 inh = reduces IFN-gamma driven STAT1 reporter signal. inhibition, % at 5.5 µM. NIH 3T3 STAT1-luciferase reporter, luminescence. 200,000 compounds, 0.35% hits;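 active means inhibition above a set limit, the mean inhibition across all tested compounds plus 3 SD, cut at about 34% in these data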
NF-kB neuron act = raises NF-kB expression in human neuronal cells; fold change at 12.5 µM; 190,000 compounds, 1.6% hits; NF-kB reporter expression; stronger effect = higher value; AID 1239; in the data active means fold change above about 3.3
STAT3 act = activators of IL-6 induced STAT3 signaling; U3A cells, IL-6 STAT3-luciferase reporter, luminescence; 100% = signal with IL-6 EC80 alone; activation (% of control), % at 5.6 µM; 190,000 compounds, 0.91% hits; AID 871;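 active means activation above the screen-wide mean of compound activation plus 3 SD, cut at about 130% in these data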
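Material: STAT3-luciferase reporter U3A cells. Controls: IL-6-treated wells, 100% activation. Read-out: % activation versus median of IL-6-stimulated wells. Probe or stimulus: IL-6 stimulus at 33 ng/mL final. Timing: compound 1 h, then IL-6 6 h at 37 °C. Signal: reporter luminescence signal.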
STAT3 inh-2 = STAT3 inhibition, confirmation assay | shares compounds with STAT3 inh-1 | U3A cells, IL-6 STAT3 luciferase reporter, luminescence; cell line lacks STAT1 | inhibition, % at 5.7 µM | 1,200 compounds, 45% hits;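 active means inhibition above the hit cutoff computed for the primary STAT3 screen, cut at about 44% in these data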
NFkB inh 2 = inhibits NF-kappaB, counter-screen to STAT3 inhibitors; 1,200 compounds, 36% hits; inhibition, % at 5.7 µM; shares compounds with STAT3 inh-1; HEK293T NF-kB luciferase reporter, TNF-alpha induced;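 active means inhibition above the mean of solvent-only control wells plus 3 SD, cutoff set per campaign, cut at about 13% in these data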
STAT1 inh 2 = STAT1 inhibition in STAT3 inhibitor counter-screen | AID 1317 | NIH 3T3 STAT1-luciferase reporter, IFN-gamma induced, luminescence | inhibition, % at 5.7 µM | shares compounds with STAT3 inh-1 | 1,200 compounds, 27% hits;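 active means inhibition above the mean plus 3 SD of solvent-only control wells, limit set per screening run, cut at about 16% in these data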
Hits are given with their value; i = inactive; nt = no result shown.

SMILES | STAT1 act | STAT3 inh-1 | APP 5'UTR act | STAT1 inh | NF-kB neuron act | STAT3 act | STAT3 inh-2 | NFkB inh 2 | STAT1 inh 2
O=c1[nH]c(CSc2ccccn2)nc2c1oc1ccccc12 | i | 71 | i | i | i | i | i | i | i
CCCNC(=O)c1ccc(-c2nc3ccccc3s2)s1 | i | 75.1 | 155.0 | i | 4.58 | i | 44.7 | i | i
CCOCCCNC(=S)N1C2CCC1CC(NC(=O)NC13CC4CC(CC(C4)C1)C3)C2 (stereo not drawn) | i | i | i | i | i | i | nt | nt | nt
COc1ccc(C(=O)C[n+]2cc(-c3ccc(OC)cc3)n3c2CCCC3)cc1 | i | i | i | i | i | i | nt | nt | nt
OCCN(CCO)Cc1csc2ccccc12 | i | i | i | i | i | i | nt | nt | nt
COCCNCC(=O)Nc1ccc(OC(F)(F)F)cc1 | i | i | i | i | i | i | nt | nt | nt
Cc1cc(C(=O)CSc2nc3ccccc3c(=O)n2C)c(C)n1Cc1ccc2c(c1)OCO2 | i | 58 | i | i | i | i | 76 | 28 | 25
CCC(=O)Nc1cccc(-c2nnc(SCC(=O)NCc3ccco3)n2C)c1 | i | i | i | i | i | i | nt | nt | nt
O=C(CSc1ccc2ccccc2c1)Nc1ccncc1 | i | 50 | i | i | i | i | 45 | i | i
CC12CN3CC(C)(CN(C1)C3c1c[nH]c3ccccc13)C2=O (stereo not drawn) | i | i | i | i | i | i | nt | nt | nt
COc1cc(/C=N/NC(=O)Cn2nnc3ccccc32)ccc1O | i | i | i | i | i | i | nt | nt | nt
COC(=O)c1sccc1NC(=O)c1c(C)noc1C | i | i | i | i | i | i | nt | nt | nt
CCNC(=S)NNC(=O)c1cc(-c2ccc(OC)cc2)nc2ccccc12 | i | 74.5 | i | i | 4.12 | i | i | 28.0 | i
Cc1ccc(N(NC(=O)C(O)(c2ccccc2)c2ccccc2)C(=O)CCl)cc1 | i | i | i | i | i | i | nt | nt | nt
O=C(Nc1ccc2c(c1)OCCO2)c1ccccc1F | i | 52.3 | 145.6 | i | 5.15 | i | i | i | i
COc1ccc(NC(=O)COC(=O)C2CCN(S(=O)(=O)c3cccs3)CC2)cc1 | i | i | i | i | i | i | nt | nt | nt
O=C(c1cc(-c2ccc(F)cc2)on1)N1CCCC1 | i | 46 | i | i | 3.5 | i | i | i | i
Nc1nnc(SCc2ccc(F)cc2)n1-c1ccccc1 | i | i | i | i | i | i | nt | nt | nt
COc1ccccc1C/C(N)=N/OC(=O)c1ccco1 | i | i | i | i | i | i | nt | nt | nt
CSc1ccc(CN2C(=O)NC3(CCCCCCC3)C2=O)cc1 | i | i | i | i | i | i | nt | nt | nt
O=C(Nc1cccc(S(=O)(=O)Nc2ccc(Cl)cc2)c1)c1ccc(Cl)nc1 | i | 79 | i | i | i | i | 81 | 27 | 23
COc1ccccc1NC(=O)Cc1nn(C)c(=O)c2ccccc12 | i | 54 | i | i | i | i | 54 | 13 | 18
O=C(CSc1nnc(-c2c[nH]c3ccccc23)o1)N1c2ccccc2CCc2ccccc21 | i | 49 | i | i | i | i | i | i | i
CC(=O)c1c(C)[nH]c(C(=O)OCc2ccc(F)cc2Cl)c1C | i | 48 | i | i | i | i | 54 | i | i
Cc1nn(CC(=O)NCc2ccccc2F)c(C)c1[N+](=O)[O-] | i | i | i | i | i | i | nt | nt | nt
SMILES | STAT1 act | STAT3 inh-1 | APP 5'UTR act | STAT1 inh | NF-kB neuron act | STAT3 act | STAT3 inh-2 | NFkB inh 2 | STAT1 inh 2
COc1ccc(-n2nc([N+](=O)[O-])c(=NCCc3ccc(C)cc3)n2O)cc1 | i | i | i | i | i | i | nt | nt | nt
O=C(CSCCO)Nc1ccc([N+](=O)[O-])cc1 | i | i | i | i | i | i | nt | nt | nt
COc1ccc(Nc2nc(N3CCCCC3)c3ccccc3n2)cc1 | i | 47 | i | i | i | i | 49 | i | 27
Cc1ccccc1Nc1nc(N)nc(CN(C)Cc2ccccc2Cl)n1 | i | i | i | i | i | i | nt | nt | nt
O=C(CC1C(=O)NCCN1CC1CCCCC1)NCCc1ccc(F)cc1 (stereo not drawn) | i | i | i | i | i | i | nt | nt | nt
O=c1c2cnn(-c3ccccc3)c2nc(-c2ccco2)n1-c1ccccc1 | i | i | i | i | i | i | nt | nt | nt
c1cncc(-c2nnc(SCCSc3nnc(-c4cccnc4)o3)o2)c1 | i | i | i | i | nt | i | nt | nt | nt
Cc1nnc2c(NC3CCCC3)nc3ccccc3n12 | i | i | i | i | i | i | nt | nt | nt
COc1cc(NC(=O)Cc2nn(C)c(=O)c3ccccc23)cc(OC)c1 | i | 48 | i | i | i | i | i | i | 17
COc1ccc(OC)c(CNC(=O)C2CCN(S(C)(=O)=O)CC2)c1 | i | i | i | i | i | i | nt | nt | nt
Nc1ccc(-c2cn3cccnc3n2)cc1 | i | i | i | i | i | i | nt | nt | nt
Cn1cc([N+](=O)[O-])c(C(=O)Nc2nc(-c3ccc(Cl)cc3)cs2)n1 | i | 60 | i | i | i | i | i | 18 | i
CCN(C(=O)COC(=O)c1[nH]c(=O)[nH]c(=O)c1N)c1ccccc1 | i | i | i | i | i | i | nt | nt | nt
Cc1nc2sccn2c1-c1csc(NCc2ccccc2)n1 | i | 66 | i | i | i | i | 51 | i | i
O=C(Nc1ccc(N2CCN(C(=O)c3ccco3)CC2)c(Cl)c1)c1cc2ccccc2o1 | i | 48 | i | i | i | i | 48 | i | i
O=C1NC2(CCCCC2)Cc2ccccc21 | i | i | i | i | i | i | nt | nt | nt
O=C(/C=C/Nc1cccc(O)c1)c1ccccc1 | i | 86 | 184 | i | 6.3 | i | 65 | i | i
Fc1ccc(Sc2ccccc2CNC2=NCCN2)cc1 | i | 46 | i | i | i | i | i | i | i
COc1ccc(C2=C(Nc3ccc(C)cc3)c3ccccc3C2=O)cc1 | i | i | i | i | i | i | nt | nt | nt
CC(=O)Nc1ccc(Nc2cc(C)nc3c(-c4ccccc4)cnn23)cc1 | 150 | 55 | 165 | i | i | i | i | i | i
CCOc1ccc2nc(-c3ccccc3)[nH]c2c1 | 139.3 | 49.5 | 142.2 | i | 5.43 | i | i | i | i
CCCC(c1nnnn1CCOC)N1CCN(c2nc3ccccc3s2)CC1 (stereo not drawn) | i | i | i | i | i | i | nt | nt | nt
